TRPML3 ag = activates the human TRPML3 channel; Q8TDD5; HEK293 TRPML3-YFP, Fluo-8 calcium fluorescence; 100% = the carbachol control signal; activation, % at 3 µM; actives 0.29% (n = 220,000); AID 1448;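 active means activation above its plate's cutoff, the mean activation of the plate's test wells plus 3 SD, cut at about 12% in these data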
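Test system – HEK293 line with stable expression of human TRPML3-YFP channel · Control set – carbachol 87 µM final as high control (100%), DMSO as low control (0%) · Signal – Fluo-8 calcium dye fluorescence, ex 470-495, em 515-575 nm · Incubation – 1-h 37 °C dye load, 5-s basal, 120-s post-compound reads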
CRFR2-BP antag = blocks CRF-induced signaling of the CRF-BP/CRF-R2 complex; HEK293 CRF-R2/CRF-BP, CRF-induced calcium fluorescence; inhibition, % at 11.8 µM; actives 0.59% (n = 350,000); AID 588475;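 active means inhibition of the ligand-induced calcium signal above about 50% at the single tested concentration, limit read from the data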
CRFBP-R2 agonist = agonists of human CRF-binding protein/CRF-R2 receptor complex; AID 588473; activation, % at 13.2 µM; HEK293 CRF-R2/CRF-BP, calcium dye fluorescence (FLIPR); percent of saturating CRF peptide response; actives 0.46% (n = 350,000);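 active means activation of at least 50%, plus an integration ratio under a set limit after plate pattern correction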
TRPN1 ag = zebrafish TRPN1 (NompC) channel agonism; activation, % at 3 µM; HEK293 zebrafish TRPN1-YFP, Fluo-8 calcium fluorescence; 100% = response to 87 µM carbachol; actives 0.18% (n = 220,000); AID 1424;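 active means activation above its plate's cutoff, the mean activation of test wells on that plate plus 3 SD, cut at about 19% in these data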
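Control set: carbachol 87 µM as high control, DMSO as low control; system: HEK293 stable line with zebrafish TRPN1-YFP; read-out: % activation versus carbachol response; detection: intracellular calcium fluorescence with Fluo-8; doses: single test compound dose, 3 µM nominal, 0.3% DMSO; schedule: dye 1 h 37 °C plus 30 min RT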
GPR7 antagonist = blocks human GPR7 receptor signaling | inhibition, % at 4.4 µM | AID 1861 | actives 1.1% (n = 290,000) | GPR7-expressing cells, fluorescence antagonist assay | P48145; in the data active means inhibition above about 16%, passing the limit was not always enough;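 further: cells stimulated with the agonist NPW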
Target sequence (P48145 whole entry, looked up): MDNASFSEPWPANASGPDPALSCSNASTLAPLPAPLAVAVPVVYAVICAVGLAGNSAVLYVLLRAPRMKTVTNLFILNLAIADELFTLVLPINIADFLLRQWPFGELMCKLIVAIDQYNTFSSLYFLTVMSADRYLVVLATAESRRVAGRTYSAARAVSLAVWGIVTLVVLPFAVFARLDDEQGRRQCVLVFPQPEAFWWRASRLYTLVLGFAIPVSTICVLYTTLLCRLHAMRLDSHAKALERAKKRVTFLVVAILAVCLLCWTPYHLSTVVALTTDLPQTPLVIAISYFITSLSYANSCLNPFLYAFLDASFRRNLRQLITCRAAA
Each line names hits and unclear results; the compound was inactive in the other large screens. In the library only some 2% were active in any assay of this set; here they are far more common.

O=C(O)C1=CCNCC1	none (no result: TRPML3 ag, TRPN1 ag, GPR7 antagonist)
Cc1cccc(C)c1OCC(O)Cn1nnc2ccccc21 (configuration not stated)	CRFR2-BP antag 65
Cc1ccc(OCCC(=O)O)cc1	CRFR2-BP antag 85
Cc1cc2c(NS(=O)(=O)c3ccc(F)cc3)cccc2nn1	CRFR2-BP antag 113
COc1ccc(CN(CC(=O)NCc2ccc(F)cc2)C(=O)c2csnn2)cc1	none (no result: TRPML3 ag, TRPN1 ag)
CCNC(=S)N/N=C1\C(=O)c2cccc3cccc1c23	none
O=C(Nc1ccc(F)c(Cl)c1)Nc1ccc(Cl)cn1	none
CC(OC(=O)CCN=C1NS(=O)(=O)c2ccccc21)C(=O)Nc1ccc(N(C)C)cc1 (configuration not stated)	none (no result: TRPML3 ag, TRPN1 ag, GPR7 antagonist)
CN(C)c1nc(-c2ccccc2)ncc1S(=O)(=O)c1ccccc1	none
CN(Cc1ccccc1)C(=O)c1ccc(S(=O)(=O)N(C)c2ccccc2)cc1	none (no result: TRPML3 ag, TRPN1 ag, GPR7 antagonist)
COc1ccc(S(=O)(=O)Nc2cccc3c2O[C@H](CN(C)CC2CCCCC2)[C@@H](C)CN([C@H](C)CO)C3=O)cc1	none (no result: TRPML3 ag, TRPN1 ag, GPR7 antagonist)
Cc1ccc(Cl)cc1N1CCN(C(=O)Cc2c(C(=O)O)[nH]c3ccc(Cl)cc23)CC1	CRFR2-BP antag 62.0
O=C(O)C(c1ccccc1)C1(O)CCCC1 (configuration not stated)	CRFR2-BP antag 97
CC(C)(C)NC(=O)COC(=O)c1ccc(O)cc1	GPR7 antagonist 16.1
COc1cc(NC(=O)CSc2cc(C)c3cc(C)cc(C)c3n2)c(C(=O)O)cc1OC	CRFR2-BP antag 64.9
CCNc1nc(Sc2ccc(C)cc2)cc(C(F)(F)F)n1	none
CCOC(=O)C1=CN(Cc2cccc(F)c2)S(=O)(=O)N(C)C1c1ccc(F)c(Cl)c1 (configuration not stated)	none (no result: TRPML3 ag, TRPN1 ag, GPR7 antagonist)
C[C@@H]1CCCCO[C@H](CN(C)C(=O)Nc2ccc3c(c2)OCO3)[C@H](C)CN([C@@H](C)CO)C(=O)c2cc(NS(=O)(=O)c3ccc(Cl)cc3)ccc2O1	none (no result: TRPML3 ag, TRPN1 ag, GPR7 antagonist)
CN(CC(=O)O/N=C(\N)c1ccc([N+](=O)[O-])cc1)S(=O)(=O)c1ccccc1	none
CN(C)c1ccc(NC(=O)Nc2ccc3snnc3c2)cc1	TRPN1 ag 19.0
CC1CCCCC1NC(=O)c1ccc(NS(=O)(=O)c2ccc3[nH]c(=O)[nH]c3c2)cc1 (configuration not stated)	none (no result: TRPML3 ag, TRPN1 ag, GPR7 antagonist)
COCCCNc1nc(N)c([N+](=O)[O-])c(N2CCCCCC2)n1	none (no result: TRPML3 ag, TRPN1 ag)
Cc1[nH]c2ccccc2c1/C=N/Nc1ccc([N+](=O)[O-])cc1	CRFBP-R2 agonist 121
O=C(Nc1ccccc1N1CCN(C(=O)c2ccccc2)CC1)c1ccc(Cl)cc1	none
C[C@H](CO)N1C[C@H](C)[C@H](CN(C)C(=O)Nc2ccc(C(F)(F)F)cc2)Oc2ncc(-c3cccnc3)cc2C1=O	none (no result: TRPML3 ag, TRPN1 ag, GPR7 antagonist)
O=C(O)c1ccc(S(=O)(=O)N2CCC(NC(=O)C3CCCCC3)CC2)cc1	none (no result: TRPML3 ag, TRPN1 ag)
Cc1c(Cl)cccc1NC(=O)CSc1nc2ncc(Cl)cc2[nH]1	none (no result: TRPML3 ag, TRPN1 ag)
CCc1nc2ccccc2c(=O)n1/N=C/c1ccc(OC)cc1	none (no result: TRPML3 ag, TRPN1 ag, GPR7 antagonist)
CCOC(=O)C1C(c2ccc(O)c(OC)c2)NC(=O)NC1(O)C(F)(F)F (configuration not stated)	none (no result: TRPML3 ag, TRPN1 ag)
C=Cn1cc[n+](CC(=O)c2ccc(Cl)cc2)c1	CRFR2-BP antag 117 (no result: TRPML3 ag, TRPN1 ag)
CC(C)Cc1cc(C(=O)N2CCCC(CO)(Cc3ccc(F)cc3)C2)no1 (configuration not stated)	none (no result: TRPML3 ag, TRPN1 ag)
CC1=C(C(=O)OCc2ccccc2)C(/C=C/c2ccccc2)N2C(=O)CCSC2=N1 (configuration not stated)	CRFR2-BP antag 69.2
CCn1ncc(Cl)c1C(=O)NC(=S)Nc1ccccc1Br	none (no result: TRPML3 ag, TRPN1 ag)
O=c1c2ccccc2nc(-c2ccc(Cl)c(Cl)c2)n1O	CRFBP-R2 agonist 55
COc1cccc(NC(=O)CCc2nnc3ccc(N4CCN(c5cccc(OC)c5)CC4)nn23)c1	none (no result: TRPML3 ag, TRPN1 ag)
CCCCn1c(=N)c(S(=O)(=O)c2ccc(Br)cc2)cc2c(=O)n3cccc(C)c3nc21	CRFBP-R2 agonist 59 (no result: TRPML3 ag, TRPN1 ag)
Cc1cccc(N2CCN(S(=O)(=O)c3ccc(Cl)nc3)CC2C)c1 (configuration not stated)	CRFR2-BP antag 76 (no result: TRPML3 ag, TRPN1 ag, GPR7 antagonist)
